ChEMBL document CHEMBL1142876, “Non-carboxylic analogues of arylpropionic acids: synthesis, anti-inflammatory activity and ulcerogenic potential” (Eur J Med Chem, 2007)

Tests used:
Rattus norvegicus [1] = assay: Antiinflammatory activity against carrageenan-induced paw edema in Albino rat at 30 mg/kg body weight, sc; type: functional; settings: route subcutaneous
How it was run: (§1)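 Rats from National Research Centre, acclimatised one week, 12 h light/dark, food and water ad libitum; groups of six. Right hind paw sub-plantar injection of 0.05 mL 1% carrageenan in saline. Drugs dissolved in DMSO, given subcutaneously; vehicle controls got DMSO. Paw volume measured before and 0.5, 1.5, 2, 3, 6, 8 h post-carrageenan; edema AUC by trapezoidal method, mean ± S.E.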

Rattus norvegicus [2] = assay: Toxicity assessed as ulcerogenic effect in Albino rat at 30 mg/kg, po twice a day after 3 days; type: organism-based; design: dose 30 mg/kg, route oral; settings: in vivo, 72 h
How it was run: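 Male albino rats, 150–200 g, fasted 12 h (water ad libitum), six per group. Oral dosing in two equal doses of 30 mg/kg at 0 and 12 h for three successive days; controls received 1% gum acacia orally. Killed with diethyl ether 6 h after final dose; stomach opened along greater curvature, saline-washed, examined under 3× lens for hyperemia, haemorrhage or ulcer. % ulceration = ulcer-bearing animals/group total ×100.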

Rattus norvegicus [3] = assay: Antiinflammatory activity against carrageenan-induced paw edema in Albino rat at 200 mg/kg body weight, sc; type: functional; settings: route subcutaneous; how it was run: as §1

Row | Structure (SMILES) | Activity (Rattus norvegicus [1]) [%] | Activity (Rattus norvegicus [2]) [%] | Activity (Rattus norvegicus [3]) [%]
1 | CC(C)Cc1ccc(C(C)c2nnc(Nc3ccc(Br)cc3)[nH]2)cc1 (centres undefined) | 69.52 | 33.3 | –
2 | CC(c1ccc(-c2ccccc2)c(F)c1)c1nnc(Nc2cccc(Cl)c2)[nH]1 (centres undefined) | 69.65 | 0 | –
3 | COc1ccc2cc(C(C)c3nnc(Nc4cccc(Cl)c4)[nH]3)ccc2c1 (centres undefined) | 66.8 | 0 | –
4 | COc1ccc2cc(C(C)c3nnc(Nc4ccc(Br)cc4)[nH]3)ccc2c1 (centres undefined) | 69.67 | – | –
5 | CC(C)Cc1ccc(C(C)c2nnc(Nc3cccc(Cl)c3)[nH]2)cc1 (centres undefined) | 70.86 | – | –
6 | CC(c1ccc(-c2ccccc2)c(F)c1)c1nnc(Nc2ccc(Br)cc2)[nH]1 (centres undefined) | 68.36 | 0 | –
7 | CC(C)Cc1ccc(C(C)c2nnc3sc(S)nn23)cc1 (centres undefined) | 72.1 | – | –
8 | C[C@]12CCC(=O)C=C1CC[C@@H]1[C@@H]2[C@@H](O)C[C@@]2(C)[C@H]1CC[C@]2(O)C(=O)CO [HYDROCORTISONE] | – | – | 73.39
9 | CC(C)Cc1ccc(C(C)C(=O)O)cc1 (centres undefined) [IBUPROFEN] | 86.07 | – | –
10 | COc1ccc2c(c1)c(CC(=O)O)c(C)n2C(=O)c1ccc(Cl)cc1 [INDOMETHACIN] | – | 100 | –
